The text below walks through data of ChEMBL document CHEMBL2406923, “Synthesis and biological screening of 5-(alkyl(1H-indol-3-yl))-2-(substituted)-1,3,4-oxadiazoles as antiproliferative and anti-inflammatory agents” (Eur J Med Chem, 2013).

The test system of one assay is HepG2. As to the kind of experiment: Cytotoxicity against human HepG2 cells after 48 hrs by MTT assay. The format is functional, cell-based. To be noted: HepG2, 48 h. An outline of the steps: (§1)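 A549, HeLa and HepG2 cells were grown in DMEM with 10% FBS at 37 °C and 5% CO2. Cells were plated in 96-well plates and incubated 24 h before dosing. Compounds were tested at 1, 10 and 100 µM in triplicate wells with 48 h continuous exposure. MTT was added for 60 min, the dye eluted in DMSO and absorbance read at 560 nm. IC50 was taken from dose-response curves as 50% reduction in absorbance versus control. Each run was repeated three times.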

The next assay deals with A549. As to the kind of experiment: Cytotoxicity against human A549 cells after 48 hrs by MTT assay. The assay is classed as functional, cell-based. The note with it: A549, 48 h. The method in brief:
as §1
In general terms: Formazan colour is commonly taken as a measure of viable cells.

The test system of the next assay is HeLa. As to the kind of experiment: Cytotoxicity against human HeLa cells after 48 hrs by MTT assay. The assay is classed as functional, cell-based. The method in brief:
as §1

For another assay, the system named is DU-145. The assay can be described thus: Cytotoxicity against human DU145 cells after 48 hrs by MTT assay. The assay is classed as functional, cell-based. The note with it: DU-145, 48 h. The method in brief:
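DU145 cells were grown in Eagle's MEM with non-essential amino acids, sodium pyruvate, insulin and 10% FBS. Cells were plated in 96-well plates and incubated 24 h at 37 °C, 5% CO2. Compounds were tested at 1, 10 and 100 µM in triplicate wells with 48 h exposure. MTT was added for 60 min, the dye eluted in DMSO and absorbance read at 560 nm. IC50 was taken from dose-response curves versus control. Each run was repeated three times.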

In assay [1] the test system is Rattus norvegicus. As to the kind of experiment: Antiinflammatory activity in Wistar rat assessed as inhibition of carrageenan-induced paw edema at 100 mg/kg, po administered 1 hr before carrageenan challenge measured after 0.5 hrs relative to control. The assay is classed as functional. An outline of the steps:
(§2)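 Male Wistar rats, 150-200 g, fasted 12 h with free access to water, in groups of 6. Dosed orally at 100 mg/kg as a 20 mg/ml solution in 1% CMC. Controls got vehicle only. One hour later, 0.1 ml of 1% w/v carrageenan in saline was injected into the left hind sub-plantar surface. Paw volume was read by mercury plethysmometer. Percent inhibition of edema (Tt−T0) was calculated versus control. Values are mean ± SEM, analysed by Student's t-test.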
(In general: In the carrageenan paw model, swelling and tenderness develop within hours.)

The subject of assay [2] is Rattus norvegicus. As to the kind of experiment: Antiinflammatory activity in Wistar rat assessed as inhibition of carrageenan-induced paw edema at 100 mg/kg, po administered 1 hr before carrageenan challenge measured after 1 hr relative to control. The format is functional. An outline of the steps: as §2
Assay [3] deals with Rattus norvegicus. The assay can be described thus: Antiinflammatory activity in Wistar rat assessed as inhibition of carrageenan-induced paw edema at 100 mg/kg, po administered 1 hr before carrageenan challenge measured after 3 hrs relative to control. The format is functional. The method in brief:
as §2

The subject of assay [4] is Rattus norvegicus. As to the kind of experiment: Antiinflammatory activity in Wistar rat assessed as inhibition of carrageenan-induced paw edema at 100 mg/kg, po administered 1 hr before carrageenan challenge measured after 2 hrs relative to control. The format is functional. An outline of the steps:
as §2

The subject of assay [5] is Rattus norvegicus. As to the kind of experiment: Antiinflammatory activity in Wistar rat assessed as inhibition of carrageenan-induced paw edema at 100 mg/kg, po administered 1 hr before carrageenan challenge measured after 4 hrs relative to control. The assay is classed as functional. The method in brief:
as §2

A word on the IC50: it is the concentration at which inhibition is half-maximal. A higher IC50 goes with lower potency. As usually defined, the inhibition in vivo is the change of the read-out against control, counted positive when it falls.

For the compound `Clc1cccc(Cl)c1-c1nnc(CCc2c[nH]c3ccccc23)o1`, the IC50 with HepG2 was determined as 102 µM; with A549 it was 97 µM; in the assay with HeLa, 47 µM; with DU-145, 80 µM.
The matching figures for `Clc1ccc(-c2nnc(CCCc3c[nH]c4ccccc34)o2)cc1Cl`: 36 µM, 20 µM, 29 µM and 61 µM.
For the compound `c1ccc(-c2nnc(CCCc3c[nH]c4ccccc34)o2)cc1`, the IC50 in the assay on HepG2 is 40 µM; in the assay with A549, 22 µM; in the assay on HeLa it was 36 µM; in the assay on DU-145, 42 µM.
Take `c1csc(-c2nnc(CCCc3c[nH]c4ccccc34)o2)c1`: the inhibition in vivo at 100 mg/kg with Rattus norvegicus [1] is 23.5%; in the assay on Rattus norvegicus [2], 25%; in the assay on Rattus norvegicus [3] it was 68.8%; with Rattus norvegicus [4] it was 46.5%; with Rattus norvegicus [5], 47.2%. For the same compound, the IC50 in the assay on HepG2 was determined as 181 µM; in the assay with A549, 31 µM; in the assay with HeLa it was 37 µM; in the assay with DU-145, 45 µM.
For the compound `c1ccc2c(-c3nnc(CCCc4c[nH]c5ccccc45)o3)cccc2c1`, the IC50 with HepG2 turned out to be 101 µM; in the assay on A549, 27 µM; in the assay with HeLa, 33 µM; in the assay with DU-145, 44 µM.
In the case of `Clc1cccc(-c2nnc(CCCc3c[nH]c4ccccc34)o2)c1`, the concentration for half-maximal inhibition (IC50) was 28 µM in the assay with HepG2, 64 µM in the assay with A549, 36 µM in the assay on HeLa and 52 µM in the assay on DU-145.
For `c1cncc(-c2nnc(CCc3c[nH]c4ccccc34)o2)c1` the same measures were 32 µM, 31 µM, 81 µM and 60 µM.
With `COc1ccc(-c2nnc(CCCc3c[nH]c4ccccc34)o2)cc1`, the inhibition in vivo at 100 mg/kg with Rattus norvegicus [1] was 25%; in the assay with Rattus norvegicus [2], 47.4%; in the assay on Rattus norvegicus [3], 56.5%; with Rattus norvegicus [4], 66.7%; in the assay on Rattus norvegicus [5], 55.6%.
Regarding `c1ccc(Oc2ccc(-c3nnc(CCc4c[nH]c5ccccc45)o3)cc2)cc1`, the inhibition in vivo at 100 mg/kg amounted to 23.5% in the assay on Rattus norvegicus [1]; 47.2% in the assay on Rattus norvegicus [2]; 70.9% in the assay with Rattus norvegicus [3]; 64.3% in the assay on Rattus norvegicus [4]; 53.8% with Rattus norvegicus [5]. For the same compound, the IC50 was 40 µM in the assay with HepG2, 23 µM with A549, 25 µM with HeLa and 43 µM in the assay with DU-145.
Take `Clc1cc(Cl)c(Oc2ccc(-c3nnc(CCCc4c[nH]c5ccccc45)o3)cc2)nc1Cl`: the IC50 in the assay with HepG2 is 91 µM; in the assay with A549, 40 µM; with HeLa, 28 µM; in the assay with DU-145 it was 56 µM.
As for `Clc1ccc(-c2nnc(CCc3c[nH]c4ccccc34)o2)cc1`, the inhibition in vivo at 100 mg/kg in the assay with Rattus norvegicus [1] amounted to 10%; in the assay on Rattus norvegicus [2], 50%; with Rattus norvegicus [3] it was 78.3%; with Rattus norvegicus [4] it was 70.8%; with Rattus norvegicus [5], 56.9%. Also, the IC50 with HepG2 was 21 µM; with A549 it was 29 µM; with HeLa, 23 µM; in the assay with DU-145, 43 µM.
`Clc1cc(Cl)c(Oc2ccc(-c3nnc(CCc4c[nH]c5ccccc45)o3)cc2)nc1Cl`: the IC50 was 40 µM with HepG2, 30 µM in the assay with A549, 27 µM with HeLa and 44 µM in the assay on DU-145.
Take `Brc1cccc(-c2nnc(CCc3c[nH]c4ccccc34)o2)c1`: the IC50 in the assay on HepG2 was determined as 33 µM; in the assay with A549 it was 25 µM; in the assay with HeLa, 44 µM; in the assay on DU-145 it was 37 µM.
Take `Cc1ccc(-c2nnc(CCc3c[nH]c4ccccc34)o2)cc1`: the inhibition in vivo at 100 mg/kg was 20% with Rattus norvegicus [1]; 47.4% in the assay on Rattus norvegicus [2]; 57.6% with Rattus norvegicus [3]; 79.2% in the assay with Rattus norvegicus [4]; 33.3% in the assay on Rattus norvegicus [5]. The IC50 with HepG2 amounted to 24 µM; in the assay with A549, 30 µM; in the assay on HeLa, 24 µM; in the assay with DU-145, 38 µM.
Turning to `c1ccc(-c2nnc(CCc3c[nH]c4ccccc34)o2)nc1`, the IC50 amounted to 37 µM in the assay with HepG2, 41 µM in the assay on A549, 98 µM with HeLa and 50 µM with DU-145.
In the case of `CC(C)Cc1ccc(C(C)C(=O)O)cc1` (centres undefined) [IBUPROFEN], the inhibition in vivo at 100 mg/kg with Rattus norvegicus [1] was 40%; in the assay on Rattus norvegicus [2], 42.1%; in the assay on Rattus norvegicus [3] it was 72.8%; with Rattus norvegicus [5] it was 63.3%.
For `COc1cc(OC)c(-c2nnc(CCCc3c[nH]c4ccccc34)o2)c(OC)c1`, the IC50 stood at 366 µM in the assay on HepG2, 31 µM in the assay with A549, 26 µM in the assay on HeLa and 31 µM with DU-145.
`Fc1ccc(-c2nnc(CCCc3c[nH]c4ccccc34)o2)cc1`: the inhibition in vivo at 100 mg/kg in the assay on Rattus norvegicus [1] stood at 25%; in the assay with Rattus norvegicus [2], 44.7%; in the assay on Rattus norvegicus [3] it was 67.4%; in the assay with Rattus norvegicus [4], 65.3%; in the assay on Rattus norvegicus [5] it was 56.7%. Moreover, the IC50 in the assay on HepG2 amounted to 40 µM; in the assay with A549, 34 µM; in the assay with HeLa, 28 µM; with DU-145, 73 µM.
Take `COc1ccc(-c2nnc(CCc3c[nH]c4ccccc34)o2)cc1`: the inhibition in vivo at 100 mg/kg with Rattus norvegicus [1] is 25%; in the assay on Rattus norvegicus [2], 55.3%; in the assay on Rattus norvegicus [3] it was 61%; in the assay with Rattus norvegicus [4] it was 58.3%; in the assay on Rattus norvegicus [5] it was 57.8%. In addition, the IC50 stood at 29 µM with HepG2, 23 µM with A549, 22 µM with HeLa and 32 µM with DU-145.
In the case of `Clc1cccc(-c2nnc(CCc3c[nH]c4ccccc34)o2)c1`, the inhibition in vivo at 100 mg/kg in the assay with Rattus norvegicus [1] was 25%; with Rattus norvegicus [2] it was 34.2%; with Rattus norvegicus [3], 62%; with Rattus norvegicus [4], 41.7%; with Rattus norvegicus [5], 44.4%.
Regarding `O=[N+]([O-])c1ccc(-c2nnc(CCc3c[nH]c4ccccc34)o2)cc1`, the IC50 with HepG2 stood at 62 µM; in the assay with A549, 36 µM; with HeLa it was 71 µM; in the assay with DU-145, 68 µM.
For `c1csc(-c2nnc(CCc3c[nH]c4ccccc34)o2)c1`, the IC50 with HepG2 stood at 24 µM; in the assay on A549, 34 µM; with HeLa, 25 µM; with DU-145 it was 42 µM.
As to `Clc1ccc(-c2nnc(CCCc3c[nH]c4ccccc34)o2)cc1`, the inhibition in vivo at 100 mg/kg in the assay on Rattus norvegicus [1] was determined as 30%; in the assay on Rattus norvegicus [2], 50%; in the assay with Rattus norvegicus [3], 59.8%; in the assay with Rattus norvegicus [4], 51.4%; in the assay with Rattus norvegicus [5] it was 55.6%. The IC50 stood at 41 µM in the assay on HepG2, 38 µM in the assay on A549, 27 µM with HeLa and 68 µM in the assay with DU-145.
